From ChEMBL document CHEMBL5344453, “Selective Recognition of c-KIT 1 G-Quadruplex by Structural Tuning of Heteroaromatic Scaffolds and Side Chains” (ACS Med Chem Lett, 2024)
Activity calls are given as the source filed them. No cut-off for these calls is given here.

Tests used:
[1] = Reduction of c-MYC oncogene expression in human K562 cells transfected with c-MYC plasmid construct assessed as reduction in luciferase expression at 6 uM measured after 36 hrs by luciferase reporter assay; type: functional
Summary of the method: (§1)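 Promoter luciferase reporter: K562 cells transfected with a c-MYC promoter G4-containing luciferase-expressing plasmid, then ligand-treated at two doses each (3 and 6 μM, or 5.5 and 11 μM); read-out as relative luciferase expression, reported as percent reduction.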

K562 [2] = assay: Attenuation of proto-oncogene expression in human c-KIT-positive K562 cells assessed as reduction in BCL-2 oncogene expression at 6 uM measured after 24 hrs by qRT-PCR analysis relative to control; type: functional
Summary of the method: (§2)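 K562 cells treated 24 h at two doses per ligand (3 and 6 μM, 5.5 and 11 μM; positive control 2 and 4 μM). c-KIT, c-MYC and BCL-2 mRNA measured by qRT-PCR and normalized to housekeeping gene 18s, relative to untreated control.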

K562 [3] = assay: Induction of cell cycle arrest in human K562 cells assessed as accumulation at G0/G1 phase at 3 uM incubated for 24 hrs by propidium iodide based assay; type: functional
Summary of the method: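 K562 cells were treated with ligand (3 and 6 μM or 5.5 and 11 μM) and stained with propidium iodide. The fraction of cells in each cell-cycle phase was determined by flow cytometry.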

Quadruplex DNA [4] = assay: Binding affinity to G-quadruplex c-KIT 2 5-FAM-GGGCGGGCGCGAGGGAGGGG-TAMRA-3 (unknown origin) assessed as dissociation constant by fluorescence spectroscopy assay; type: nucleic-acid assay
Summary of the method: (§3)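 Fluorimetric titration of ligand held at 1.0 μM with increasing concentrations of G4 or dsDNA until saturation. Change in ligand fluorescence intensity was fitted for Kd. Run in 100 mM Tris-KCl buffer, pH 7.4.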

Quadruplex DNA [5] = assay: Binding affinity to G-quadruplex c-KIT1 5-FAM-GGGAGGGCGCTGGGAGGAGGG-TAMRA-3 (unknown origin) assessed as increase in melting temperature by CD spectra analysis; type: nucleic-acid assay
[6] = Reduction of c-KIT oncogene expression in human K562 cells transfected with c-KIT plasmid construct assessed as reduction in luciferase expression at 6 uM measured after 36 hrs by luciferase reporter assay; type: functional
Summary of the method: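 K562 cells were transfected with luciferase plasmids carrying the c-KIT, c-MYC or BCL-2 promoter G4. They were then treated with ligand (3 and 6 μM or 5.5 and 11 μM), and relative luciferase expression was measured.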

Quadruplex DNA [7] = assay: Binding affinity to G-quadruplex BCL-2 5-FAM-AGGGGCGGGCGCGGGAGGAAGGGGGCGGGAGCGGGGCTG-TAMRA-3 (unknown origin) assessed as dissociation constant by fluorescence spectroscopy assay; type: nucleic-acid assay; summary of the method: as §3
K562 [8] = assay: Attenuation of proto-oncogene expression in human c-KIT-positive K562 cells assessed as reduction in c-MYC oncogene expression at 6 uM measured after 24 hrs by qRT-PCR analysis relative to control; type: functional; summary of the method: as §2
[9] = Reduction of c-MYC oncogene expression in human K562 cells transfected with c-MYC plasmid construct assessed as reduction in luciferase expression at 3 uM measured after 36 hrs by luciferase reporter assay; type: functional; summary of the method: as §1
Quadruplex DNA [10] = assay: Stabilization of G-quadruplex c-KIT1 5-FAM-GGGAGGGCGCTGGGAGGAGGG-TAMRA-3 (unknown origin) assessed as change in melting temperature at 7 uM incubated for 1 hr in dark condition by FRET-based melting assay; type: nucleic-acid assay
Summary of the method: (§4)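 FRET melting of dual-fluorophore (FAM/TAMRA) tagged G-quadruplex (200 nM) in 60 mM potassium cacodylate, pH 7.4. The screen used 1 μM ligand; dose series used 1, 3, 5, 7 and 10 μM. ΔTm was taken against the Tm of the same oligonucleotide without ligand.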

[11] = Reduction of c-KIT protein expression in human K562 cells at 6 uM measured after 24 hrs by Western blotting analysis relative to control; type: functional
Summary of the method: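 K562 cells were treated with ligand (3 and 6 μM or 5.5 and 11 μM). c-KIT protein was measured by Western blot with GAPDH as the housekeeping reference, relative to control.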

Quadruplex DNA [12] = assay: Binding affinity to G-quadruplex c-KIT1 5-FAM-GGGAGGGCGCTGGGAGGAGGG-TAMRA-3 (unknown origin) assessed as stability by CD spectra analysis; type: nucleic-acid assay
Quadruplex DNA [13] = assay: Binding affinity to G-quadruplex BCL-2 5-FAM-AGGGGCGGGCGCGGGAGGAAGGGGGCGGGAGCGGGGCTG-TAMRA-3 (unknown origin) assessed as dissociation constant by measuring thermogram by isothermal titration calorimetry (ITC) assay; type: nucleic-acid assay
Summary of the method: (§5)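 ITC of ligand binding to folded G4 in 100 mM Tris-KCl buffer, pH 7.4. Kd and stoichiometry were obtained from the isothermal heat curve and binding isotherm.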

Quadruplex DNA [14] = assay: Stabilization of G-quadruplex h-TELO 5-FAM-TTGGGTTAGGGTTAGGGTTAGGGA-TAMRA-3 (unknown origin) assessed as change in melting temperature at 1 uM incubated for 1 hr in dark condition by FRET-based melting assay; type: nucleic-acid assay
Summary of the method: (§6)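 FRET melting of dual-fluorophore-tagged oligonucleotides (200 nM) in 60 mM potassium cacodylate buffer, pH 7.4, with ligand at 1 μM; ΔTm taken against the ligand-free oligonucleotide Tm as control.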

Quadruplex DNA [15] = assay: Binding affinity to G-quadruplex VEGF 5-FAM-CGGGGCGGGCCGGGGGCGGGGT-TAMRA-3 (unknown origin) assessed as dissociation constant by measuring thermogram by isothermal titration calorimetry (ITC) assay; type: nucleic-acid assay; summary of the method: as §5
Quadruplex DNA [16] = assay: Stabilization of G-quadruplex c-KIT1 5-FAM-GGGAGGGCGCTGGGAGGAGGG-TAMRA-3 (unknown origin) assessed as change in melting temperature at 1 uM incubated for 1 hr in dark condition by FRET-based melting assay; type: nucleic-acid assay; summary of the method: as §6
Quadruplex DNA [17] = assay: Binding affinity to G-quadruplex c-KIT1 5-FAM-GGGAGGGCGCTGGGAGGAGGG-TAMRA-3 (unknown origin) assessed as dissociation constant by isothermal titration calorimetry (ITC) assay; type: nucleic-acid assay; summary of the method: as §5
Quadruplex DNA [18] = assay: Binding affinity to excessive G-quadruplex c-KIT1 5-FAM-GGGAGGGCGCTGGGAGGAGGG-TAMRA-3 (unknown origin) assessed as fold increase in fluorescence intensity at 1 uM incubated for 1 hr in dark condition by fluorescence spectroscopy assay relative to VEGF; type: nucleic-acid assay
Summary of the method: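 Ligand (1.0 μM) titrated to saturation with increasing G-quadruplex in 100 mM Tris-KCl buffer, pH 7.4. The value is the ratio of the c-KIT 1 fold change in fluorescence intensity to the fold change obtained with VEGF or c-KIT 2.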

Quadruplex DNA [19] = assay: Stabilization of fluorophore tagged G-quadruplex c-KIT1 (unknown origin) assessed as change in melting temperature in presence of 0 to 100 equiv calf thymus DNA at 1 uM incubated for 1 hr in dark condition by competitive FRET-based melting assay; type: nucleic-acid assay
Summary of the method: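 Competitive FRET melting with fluorophore-labeled c-KIT 1 G-quadruplex and 1 μM ligand. Unlabeled calf thymus DNA was added at 0, 1, 5, 10, 50 and 100 molar equivalents over the labeled DNA, and ΔTm was monitored.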

Quadruplex DNA [20] = assay: Stabilization of G-quadruplex c-KIT1 5-FAM-GGGAGGGCGCTGGGAGGAGGG-TAMRA-3 (unknown origin) assessed as change in melting temperature at 10 uM incubated for 1 hr in dark condition by FRET-based melting assay; type: nucleic-acid assay; summary of the method: as §4

CN(C)CCCNC(=O)c1ccc(-n2cc(-c3ccc4[nH]c5ccccc5c4c3)nn2)cc1
inhibition at 6 µM [1]: 12.3% | inhibition at 6 µM (K562 [2]): 39% | Activity (K562 [3]): 74.1% | Kd (Quadruplex DNA [4]): 2800 nM | ΔTm (Quadruplex DNA [5]): 16 °C | inhibition at 6 µM [6]: 69% | Kd (Quadruplex DNA [7]): 4.8 µM | inhibition at 6 µM (K562 [8]): 19% | inhibition at 3 µM [9]: 6% | ΔTm (Quadruplex DNA [10]): 26.5 °C | inhibition at 6 µM [11]: 65.5% | Activity (Quadruplex DNA [12]): Active | Kd (Quadruplex DNA [13]): 10.8 µM | ΔTm (Quadruplex DNA [14]): 4.5 °C | Kd (Quadruplex DNA [15]): 15.9 µM | ΔTm (Quadruplex DNA [16]): 20.1 °C | Kd (Quadruplex DNA [17]): 1600 nM | fold change (FC) (Quadruplex DNA [18]): 2.8 | Activity (Quadruplex DNA [19]): Active | ΔTm (Quadruplex DNA [20]): 26.5 °C
